Reference: ChEMBL document CHEMBL1800057, “Discovery of dual inducible/neuronal nitric oxide synthase (iNOS/nNOS) inhibitor development candidate 4-((2-cyclobutyl-1H-imidazo[4,5-b]pyrazin-1-yl)methyl)-7,8-difluoroquinolin-2(1H)-one (KD7332) part 2: identification of a novel, potent, and selective series of benzimidazole-quinolinone …” (J Med Chem, 2010)

How the values were obtained:
Homo sapiens [1] = organism: Homo sapiens; assay: Ratio of IC50 for human eNOS to EC50 for human iNOS
Homo sapiens [2] = organism: Homo sapiens; assay: Ratio of IC50 for human nNOS to EC50 for human iNOS
Liver = assay: Half life in mouse liver microsomes assessed as formation of oxidation product and glucuronide conjugate; format: ADME, Microsome
Method in brief: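 Mouse liver microsomes run under combined phase I oxidation and phase II glucuronide conjugation; half-life reported in minutes.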

Nitric oxide synthase 1 [3] = target: T1, Nitric oxide synthase 1 (Homo sapiens, UniProt P29475); assay: Inhibition of human nNOS expressed in HEK293 cells assessed as inhibition ionomycin induced nitric oxide production incubated for 24 hrs measured after 18 hrs of ionomycin challenge using 2,3-diaminonaphthalene by fluorescence assay; format: cell-based
T1 sequence (P29475 whole entry): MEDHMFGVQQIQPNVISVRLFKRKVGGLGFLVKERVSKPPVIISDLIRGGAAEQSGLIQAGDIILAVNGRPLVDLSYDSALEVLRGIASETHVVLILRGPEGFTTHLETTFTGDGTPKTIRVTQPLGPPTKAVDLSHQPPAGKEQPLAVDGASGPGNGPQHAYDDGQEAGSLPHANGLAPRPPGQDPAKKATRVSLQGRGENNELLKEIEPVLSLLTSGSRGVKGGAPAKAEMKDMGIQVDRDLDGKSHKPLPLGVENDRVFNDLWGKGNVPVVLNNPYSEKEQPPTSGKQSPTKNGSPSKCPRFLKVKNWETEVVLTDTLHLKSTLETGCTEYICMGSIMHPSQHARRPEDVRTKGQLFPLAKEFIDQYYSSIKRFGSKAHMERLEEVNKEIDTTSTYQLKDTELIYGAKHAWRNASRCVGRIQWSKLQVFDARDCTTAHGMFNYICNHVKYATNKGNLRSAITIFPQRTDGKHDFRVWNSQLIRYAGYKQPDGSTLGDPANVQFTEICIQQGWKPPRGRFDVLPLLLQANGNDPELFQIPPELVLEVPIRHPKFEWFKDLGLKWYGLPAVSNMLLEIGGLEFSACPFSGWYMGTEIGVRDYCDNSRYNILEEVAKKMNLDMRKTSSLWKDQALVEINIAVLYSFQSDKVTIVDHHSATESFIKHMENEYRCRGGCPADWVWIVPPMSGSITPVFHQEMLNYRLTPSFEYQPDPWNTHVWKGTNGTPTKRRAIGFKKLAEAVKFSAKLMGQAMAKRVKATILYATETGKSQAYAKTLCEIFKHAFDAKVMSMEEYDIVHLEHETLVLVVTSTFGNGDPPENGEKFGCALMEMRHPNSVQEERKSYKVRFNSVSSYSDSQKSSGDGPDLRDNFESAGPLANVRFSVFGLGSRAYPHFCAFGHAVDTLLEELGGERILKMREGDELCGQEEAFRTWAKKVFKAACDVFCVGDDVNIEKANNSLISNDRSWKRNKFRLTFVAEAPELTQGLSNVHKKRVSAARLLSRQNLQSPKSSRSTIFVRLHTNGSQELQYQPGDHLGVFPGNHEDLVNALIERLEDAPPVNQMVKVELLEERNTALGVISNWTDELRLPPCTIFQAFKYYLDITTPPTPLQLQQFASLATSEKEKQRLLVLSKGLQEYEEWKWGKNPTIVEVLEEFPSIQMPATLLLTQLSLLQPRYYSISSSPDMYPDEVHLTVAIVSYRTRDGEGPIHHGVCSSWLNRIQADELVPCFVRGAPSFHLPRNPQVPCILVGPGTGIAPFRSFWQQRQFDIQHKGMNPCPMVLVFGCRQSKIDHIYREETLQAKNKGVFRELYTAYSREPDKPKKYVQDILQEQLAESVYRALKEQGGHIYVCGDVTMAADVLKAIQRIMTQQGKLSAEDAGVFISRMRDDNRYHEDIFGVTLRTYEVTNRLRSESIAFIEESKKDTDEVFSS
Method in brief: (§1)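 HEK293 cells transfected for 4 h at 37 °C with human nNOS (10 μg) or human eNOS (15 μg) plasmid (Fugene 6, 3:1). Cells replated at 5e5 cells/mL and dosed with compound at once; SEITU (100 μM final) as positive control. After 24 h, cells activated with A23187 (83 nM final) for eNOS or ionomycin (30 μM final) for nNOS. NO read 18 h later as nitrite-DAN fluorescence.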

[4] = target: T2, Nitric oxide synthase 3 (Homo sapiens) (UniProt P29474); assay: Inhibition of human eNOS expressed in HEK293 cells assessed as inhibition A23187 induced nitric oxide production at 100 uM incubated for 24 hrs measured after 18 hrs of […] challenge using 2,3-diaminonaphthalene by fluorescence assay; format: cell-based
T2 sequence (whole entry): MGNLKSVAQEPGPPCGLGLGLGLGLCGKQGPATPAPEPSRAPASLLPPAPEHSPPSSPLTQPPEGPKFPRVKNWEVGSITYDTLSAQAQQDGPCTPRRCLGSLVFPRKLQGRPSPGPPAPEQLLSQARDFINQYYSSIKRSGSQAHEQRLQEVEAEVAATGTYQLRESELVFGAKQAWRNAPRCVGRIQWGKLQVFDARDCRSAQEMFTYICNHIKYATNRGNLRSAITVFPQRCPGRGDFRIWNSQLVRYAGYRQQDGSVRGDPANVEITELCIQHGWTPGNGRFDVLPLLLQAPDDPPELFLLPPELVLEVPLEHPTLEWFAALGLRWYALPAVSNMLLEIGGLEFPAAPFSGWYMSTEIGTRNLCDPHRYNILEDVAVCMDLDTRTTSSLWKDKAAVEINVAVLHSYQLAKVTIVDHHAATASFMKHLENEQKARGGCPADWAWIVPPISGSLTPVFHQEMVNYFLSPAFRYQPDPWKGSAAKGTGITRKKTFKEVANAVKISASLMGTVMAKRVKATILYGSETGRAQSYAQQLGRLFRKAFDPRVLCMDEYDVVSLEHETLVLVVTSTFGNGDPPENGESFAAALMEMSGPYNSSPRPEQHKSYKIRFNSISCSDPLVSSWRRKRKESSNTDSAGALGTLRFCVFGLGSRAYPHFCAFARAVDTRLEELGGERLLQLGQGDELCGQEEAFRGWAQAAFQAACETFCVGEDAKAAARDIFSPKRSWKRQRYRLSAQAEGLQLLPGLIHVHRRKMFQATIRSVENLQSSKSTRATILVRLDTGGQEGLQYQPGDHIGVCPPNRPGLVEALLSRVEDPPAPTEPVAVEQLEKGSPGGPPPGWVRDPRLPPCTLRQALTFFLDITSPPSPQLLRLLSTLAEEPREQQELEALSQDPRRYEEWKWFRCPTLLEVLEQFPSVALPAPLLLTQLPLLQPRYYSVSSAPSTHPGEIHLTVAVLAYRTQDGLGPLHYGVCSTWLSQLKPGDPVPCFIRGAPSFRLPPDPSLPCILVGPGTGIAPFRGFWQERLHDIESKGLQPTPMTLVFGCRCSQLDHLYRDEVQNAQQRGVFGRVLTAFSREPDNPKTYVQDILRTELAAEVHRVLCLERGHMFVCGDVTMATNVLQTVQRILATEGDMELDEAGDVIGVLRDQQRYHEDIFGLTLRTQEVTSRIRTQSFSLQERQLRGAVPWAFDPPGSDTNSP

Nitric oxide synthase 1 [5] = target: T1, Nitric oxide synthase 1; assay: Inhibition of human nNOS expressed in HEK293 cells assessed as inhibition ionomycin induced nitric oxide production at 10 uM incubated for 24 hrs measured after 18 hrs of ionomycin challenge using 2,3-diaminonaphthalene by fluorescence assay; format: cell-based
Nitric oxide synthase 3 = target: T3, Nitric oxide synthase 3 (Homo sapiens, UniProt P29474); assay: Inhibition of human eNOS expressed in HEK293 cells assessed as inhibition A23187 induced nitric oxide production incubated for 24 hrs measured after 18 hrs of […] challenge using 2,3-diaminonaphthalene by fluorescence assay; format: cell-based; method in brief: as §1
T3 sequence (P29474 whole entry): T2 sequence (whole entry)

[6] = target: Nitric oxide synthase, inducible (Homo sapiens, UniProt P35228); assay: Inhibition of human iNOS expressed in HEK293 cells assessed as inhibition of nitric oxide production after 18 hrs using 2,3-diaminonaphthalene by fluorescence assay; format: cell-based
Nitric oxide synthase, inducible, sequence (P35228 whole entry): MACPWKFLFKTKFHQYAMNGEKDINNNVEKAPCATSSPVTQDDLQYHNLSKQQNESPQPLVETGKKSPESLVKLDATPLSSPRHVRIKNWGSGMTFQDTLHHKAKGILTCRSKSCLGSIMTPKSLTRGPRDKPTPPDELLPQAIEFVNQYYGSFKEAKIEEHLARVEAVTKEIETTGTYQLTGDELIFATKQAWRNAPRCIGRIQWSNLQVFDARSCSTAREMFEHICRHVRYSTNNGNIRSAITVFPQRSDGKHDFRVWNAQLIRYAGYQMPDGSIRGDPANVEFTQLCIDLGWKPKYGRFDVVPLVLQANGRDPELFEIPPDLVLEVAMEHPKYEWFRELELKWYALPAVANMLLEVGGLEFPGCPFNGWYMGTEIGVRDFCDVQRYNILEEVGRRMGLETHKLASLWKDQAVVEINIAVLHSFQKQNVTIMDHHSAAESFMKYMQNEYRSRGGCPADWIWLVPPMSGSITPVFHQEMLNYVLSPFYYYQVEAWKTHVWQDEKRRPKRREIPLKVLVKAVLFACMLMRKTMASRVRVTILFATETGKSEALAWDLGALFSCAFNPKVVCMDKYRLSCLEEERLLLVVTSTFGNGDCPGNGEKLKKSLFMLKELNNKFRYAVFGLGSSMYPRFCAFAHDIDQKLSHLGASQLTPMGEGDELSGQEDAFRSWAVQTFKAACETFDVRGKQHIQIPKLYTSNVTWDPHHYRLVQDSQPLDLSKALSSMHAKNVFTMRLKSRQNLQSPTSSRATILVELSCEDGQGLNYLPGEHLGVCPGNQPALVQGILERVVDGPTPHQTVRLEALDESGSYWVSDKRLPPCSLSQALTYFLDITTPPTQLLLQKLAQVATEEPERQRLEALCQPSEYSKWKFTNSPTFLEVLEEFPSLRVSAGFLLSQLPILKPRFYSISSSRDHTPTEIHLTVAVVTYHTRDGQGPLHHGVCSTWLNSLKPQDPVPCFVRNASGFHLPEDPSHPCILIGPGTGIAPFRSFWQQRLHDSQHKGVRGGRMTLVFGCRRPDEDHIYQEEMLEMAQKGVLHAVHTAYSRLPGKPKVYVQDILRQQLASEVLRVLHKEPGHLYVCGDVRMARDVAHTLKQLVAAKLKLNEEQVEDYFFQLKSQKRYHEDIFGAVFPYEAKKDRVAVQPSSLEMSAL
Method in brief: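 HEK293 cells grown to ~70% confluence in DMEM/10% FBS with pen/strep, transiently transfected with 10 μg human or murine iNOS plasmid plus Fugene 6 for 4 h at 37 °C, 10% CO2. Cells replated at 5e5 cells/mL and dosed with compound at once; 1400W (100 μM final) as positive control. After 18 h, DAN (10 μg/mL final) in HCl (0.1 N final) added for 20 min at room temperature. Fluorescence read after NaOH (0.12 N final).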

SMILES | Ratio EC50 (Homo sapiens [1]) | Ratio EC50 (Homo sapiens [2]) | t1/2 (Liver) [h] | EC50 (Nitric oxide synthase 1 [3]) [nM] | inhibition [4] [%] | inhibition (Nitric oxide synthase 1 [5]) [%] | EC50 (Nitric oxide synthase 3) [nM] | EC50 [6] [nM]
Cc1ncsc1C(=O)N(Cc1cc(=O)[nH]c2c(F)cccc12)c1ccccc1 | > 500 | > 50 |  |  |  |  |  | 
O=c1cc(Cn2c(-c3cccnc3)nc3ccccc32)c2ccc(F)c(F)c2[nH]1 | > 11 | > 1 | > 2 | > 10000 | < 50 | < 50 | > 100000 | 9300
Cc1ccnc2c1nc(C1CCC1)n2Cc1cc(=O)[nH]c2c(F)c(F)ccc12 | > 800 |  | 1.53 | 1600 | < 50 |  | > 100000 | 270
O=c1cc(Cn2c(-c3cncs3)nc3ccccc32)c2ccc(F)c(F)c2[nH]1 | > 12 | > 12 | 0.717 | > 10000 | < 50 | < 50 | > 100000 | 8600
Cc1ncsc1-c1nc2ccccc2n1Cc1cc(=O)[nH]c2c(F)cccc12 | 4.1 | 1.2 | > 2 | 4300 |  |  | 15000 | 3700
O=c1cc(Cn2c(C3CC3)nc3ccccc32)c2ccc(F)c(F)c2[nH]1 | 4.3 | 0.9 | > 2 | 1400 |  |  | 6800 | 1600
Cn1cncc1-c1nc2ccccc2n1Cc1cc(=O)[nH]c2c(F)c(F)ccc12 | 1 | 5.3 | > 2 | > 10000 |  | < 50 | 5800 | 5900
COc1ccnc2c1nc(C1CCC1)n2Cc1cc(=O)[nH]c2c(F)c(F)ccc12 | > 480 | 6.2 | > 2 | 1300 | < 50 |  | > 100000 | 210
CC(C)Cc1nc2nccnc2n1Cc1cc(=O)[nH]c2c(F)cccc12 | > 350 | 23 | > 2 | 6800 |  |  | > 100000 | 290
O=c1cc(Cn2c(C3CCCC3)nc3nccnc32)c2ccc(F)c(F)c2[nH]1 | > 360 | 3.6 | > 2 | 1000 |  |  | > 100000 | 280
O=c1cc(Cn2c(C3CCC3)nc3cnccc32)c2ccc(F)c(F)c2[nH]1 | 1.2 | 1.3 | > 2 | 24000 |  |  | 21000 | 18000
CC(C)Cc1nc2nccnc2n1Cc1cc(=O)[nH]c2c(F)c(F)ccc12 | 440 | 3.4 |  |  |  |  |  | 
CCc1nc2ccccc2n1Cc1cc(=O)[nH]c2c(F)c(F)ccc12 | 0.4 | > 2 | > 2 | > 10000 |  | < 50 | 1600 | 4300
O=c1cc(Cn2c(C3CCC3)nc3cccnc32)c2ccc(F)c(F)c2[nH]1 | > 560 | 7.2 | 0.833 | 1300 | < 50 |  | > 100000 | 180
O=c1cc(Cn2c(C3CC(F)(F)C3)nc3nccnc32)c2ccc(F)c(F)c2[nH]1 | 77 | 9.2 | > 2 | 1100 |  |  | 9200 | 120
O=c1cc(Cn2c(C3CCCCC3)nc3ccccc32)c2ccc(F)c(F)c2[nH]1 | > 11 | 0.6 | > 2 | 5000 | < 50 |  | > 100000 | 8900
O=c1cc(Cn2c(-c3ccncc3)nc3ccccc32)c2ccc(F)c(F)c2[nH]1 | 1.9 | 1.3 | 1.07 | 2900 |  |  | 4200 | 2200
O=c1cc(Cn2c(C3CCC3)nc3c(C(F)(F)F)ccnc32)c2ccc(F)c(F)c2[nH]1 | > 670 | 13 | 1.43 | 2000 | < 50 |  | > 100000 | 150
O=c1cc(Cn2c(C3CC(F)(F)C3)nc3nccnc32)c2cccc(F)c2[nH]1 | > 460 | 14 |  |  |  |  |  | 

Now from value to compound:

Ratio EC50 (Homo sapiens [1]) | Ratio EC50 (Homo sapiens [2]) | t1/2 (Liver) [h] | EC50 (Nitric oxide synthase 1 [3]) [nM] | inhibition [4] [%] | inhibition (Nitric oxide synthase 1 [5]) [%] | EC50 (Nitric oxide synthase 3) [nM] | EC50 [6] [nM] | SMILES
15 | 0.7 | > 2 | 610 |  |  | 13000 | 850 | CC(C)c1nc2nccnc2n1Cc1cc(=O)[nH]c2c(F)c(F)ccc12
3.8 | 2.9 | > 2 | 990 |  |  | 1300 | 340 | Cc1cnccc1-c1nc2ccccc2n1Cc1cc(=O)[nH]c2c(F)c(F)ccc12
6.5 | 1.6 | > 2 | 950 |  |  | 3900 | 600 | O=c1cc(Cn2c(CC3CC3)nc3ccccc32)c2ccc(F)c(F)c2[nH]1
> 74 | 0.5 | > 2 | 650 | < 50 |  | > 100000 | 1360 | CC(C)CCc1nc2ccccc2n1Cc1cc(=O)[nH]c2c(F)c(F)ccc12
1.8 | 0.9 | > 2 | 690 |  |  | 1300 | 730 | CCCc1nc2ccccc2n1Cc1cc(=O)[nH]c2c(F)c(F)ccc12
15 | 0.9 | > 2 | 520 |  |  | 8800 | 590 | O=c1cc(Cn2c(C3CCC3)nc3ncccc32)c2ccc(F)c(F)c2[nH]1
5.4 | 1.2 | 0.467 | 650 |  |  | 2900 | 540 | O=c1cc(Cn2c(CC3CCC3)nc3ccccc32)c2ccc(F)c(F)c2[nH]1
> 133 | 1 | > 2 | 770 | < 50 |  | > 100000 | 750 | O=c1cc(Cn2c(C3CCCC3)nc3ccccc32)c2ccc(F)c(F)c2[nH]1
> 220 | 1.6 |  | 730 | < 50 |  | > 100000 | 460 | O=c1cc(Cn2c(C3CCC3)nc3ccncc32)c2ccc(F)c(F)c2[nH]1
> 370 | 2.8 | 0.6 | 760 | < 50 |  | > 100000 | 270 | O=c1cc(Cn2c(C3CCC3)nc3c(Cl)ccnc32)c2ccc(F)c(F)c2[nH]1
